FGF22 binding = binders of recombinant human FGF22 by thermal shift | Q9HCT0 | actives 1.5% (n = 340,000) | SYPRO orange fluorescence; percent of sucrose octasulfate shift, DMSO zero | activity (Tm shift, normalised), % at 9.99 µM;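 active = mean Tm shift, scaled 0 neutral to 100 positive control, at about 1.3% or above, every replicate too, limit read from the data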
E-selectin induc = E-selectin induction on HUVECs; HUVEC E-selectin immunofluorescence imaging; normalized: neutral wells 0, TNF-alpha wells 100; P16581; actives 0.37% (n = 260,000); activation, % at 7.58 µM;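 active = mean E-selectin-positive cell signal at least 10% of the positive control, reached in at least 60% of replicates, without over 20% cell loss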
Target sequence (P16581 whole entry, looked up): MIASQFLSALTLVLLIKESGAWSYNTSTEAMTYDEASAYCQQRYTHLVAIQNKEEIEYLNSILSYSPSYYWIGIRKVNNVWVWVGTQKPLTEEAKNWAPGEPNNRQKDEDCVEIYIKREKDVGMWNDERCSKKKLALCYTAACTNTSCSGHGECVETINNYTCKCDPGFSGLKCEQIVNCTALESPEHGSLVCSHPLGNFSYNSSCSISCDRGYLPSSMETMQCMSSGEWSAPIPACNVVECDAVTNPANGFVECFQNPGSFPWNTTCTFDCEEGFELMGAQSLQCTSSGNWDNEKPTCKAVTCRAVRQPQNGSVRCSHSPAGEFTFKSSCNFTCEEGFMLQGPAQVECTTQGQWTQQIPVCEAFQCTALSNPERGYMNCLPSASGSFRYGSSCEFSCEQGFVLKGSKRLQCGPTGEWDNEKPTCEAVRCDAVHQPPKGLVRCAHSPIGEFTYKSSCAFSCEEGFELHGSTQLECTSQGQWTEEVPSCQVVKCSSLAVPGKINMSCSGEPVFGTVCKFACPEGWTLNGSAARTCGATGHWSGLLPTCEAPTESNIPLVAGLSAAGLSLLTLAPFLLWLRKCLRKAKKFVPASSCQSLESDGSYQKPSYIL
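assay system = HUVEC, human umbilical vein endothelial cells | input = 3,000 HUVEC seeded per well | medium = EGM-2 growth medium on 0.1% gelatin-coated wells | dosing = one compound dose added by pin transfer | signal = immunofluorescence imaging | read-out basis = % PE-positive cells | control set = TNF-alpha, DMSO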
CFTR F508del cor = correctors of CFTR F508del function in bronchial epithelial cells. AID 720511. CFBE cells, YFP halide quenching; stimulated with forskolin plus potentiator P3; % fluorescence drop versus neutral controls. activity (quench increase), % at 7.58 µM. actives 0.36% (n = 350,000);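 active = mean added fluorescence quench of at least 8% versus neutral control, with both replicates also reaching 8%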;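 also: cells transiently co-express mutant CFTR-F508del with the halide-sensitive YFP; corrector assay measuring rescue of mutant channel to the surface after 24 h compound exposure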
ERAP1 HTS inh = blocks human ERAP1 aminopeptidase activity. actives 0.15% (n = 340,000). recombinant ERAP1, Leu-AMC fluorescence, 60 min. inhibition, % at 10.7 µM;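 active = mean replicate inhibition of at least 30%, or all replicates individually reaching that 30% level; inactive = mean below 30% and not every replicate reaching it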;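 also: 0% = neutral control wells and 100% = L-leucinethiol positive control wells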
DENV2 CPE = DENV2-induced cell death inhibition | actives 1.7% (n = 350,000) | AID 651640 | DENV2-infected cells, cytopathic effect rescue, plate reader | CPE inhibition, % at 9.99 µM; in the data active = CPE inhibition above about 20%, passing the limit was not always enough; tested in BHK-21 cells;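 also: 0% = median of neutral control wells and 100% = median of positive control wells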
Numbers without * were called inactive; · = not tested or not shown; ! = a repeat was not active. A selection: hits, their analogues and other compounds. The true share with any hit is near 3.7%.

SMILES | FGF22 binding | E-selectin induc | CFTR F508del cor | ERAP1 HTS inh | DENV2 CPE
CCCN1C[C@@H](C)[C@@H](OC)CN(C)C(=O)c2cc(NC(=O)CC)ccc2OC[C@H]1C | · | 0.1 | -1.2 | · | ·
C=CC(C)(O)CCC=C(C)C (stereo not drawn) | 0.3 | · | -0.1 | 0.6 | 101.1*
C[C@H](CO)N1C[C@H](C)[C@H](CN(C)S(C)(=O)=O)Oc2cc(C#Cc3ccccc3)ccc2S1(=O)=O | 0.4 | 0.1 | 1.9 | -3.4 | 28.2*
CC(C)(C)c1nnc2sc(SCC(=O)c3ccc(Cl)cc3)nn2c1=O | · | · | · | 0.3 | ·
O=C(Nc1nccs1)[C@H]1[C@H](CO)[C@H]2Cn3c(cccc3=O)[C@@H]1N2C(=O)C1CCC1 | -0.5 | -0.4 | -5.1 | 0.6 | 3.7
Cc1ccc(S(=O)(=O)N(C)C[C@@H]2Oc3c(NC(=O)NC4CCCCC4)cccc3C(=O)N([C@H](C)CO)C[C@@H]2C)cc1 | -0.3 | -0.1 | -2.7 | -1.6 | -7.9
O=C(Cc1c[nH]c2ccccc12)NCc1ccco1 | 43.5* | · | -2.1 | 5.9 | 9.3
C[C@@H](NC(=O)C[C@H]1C=C[C@H](NC(=O)CN2CCOCC2)[C@@H](CO)O1)c1ccccc1 | -0.2 | 0.1 | -2.9 | 7.8 | 9.5
c1cc(-c2ccc(C3[C@H]4CNC[C@@H]3N4CC3CCOCC3)cc2)ccn1 (stereo partly drawn) | · | 0.0 | 0.1 | -4.2 | 12.5
Cc1ccc(C(=O)Nc2nnc(CC(=O)N/N=C/c3ccncc3)s2)cc1 | 43.9* | · | -1.2 | -5.3 | 1.1
OC(C1=CC(=Cc2ccncc2)c2ccccc21)c1ccncc1 (stereo not drawn) | 43.2* | 0.7 | 0.0 | 6.7 | -1.5
COCC(=O)N(C)C[C@H]1N[C@@](C)(C(=O)OC)[C@H]2C(=O)N(Cc3ccccc3)C(=O)[C@@H]12 | 43.2* | 0.0 | -2.7 | -1.2 | 1.7
CCC(=O)Nc1ccc2c(c1)C(=O)N(C)[C@H]1CC[C@H](CC(=O)NCc3ccccc3)O[C@H]1CO2 | 0.0 | 0.3 | 0.7 | -1.0 | 7.7
Cc1ccc(OCc2nnc(SCc3cc(=O)[nH]c4ccccc34)n2-c2ccccc2)cc1 | 0.0 | -0.4 | -0.6 | 0.4 | 60.3*
C[C@H]1CCC/C=C/[C@@H]2C[C@H](O)C[C@H]2[C@H](O)[C@H](S(=O)c2ccc(O)cc2)CC(=O)O1 (stereo partly drawn) | -0.6 | 1.4 | -30.9 | 67.1* | -31.8
CCCC(=O)Nc1ccc2c(c1)OC[C@H](C)N(C(=O)c1ccccn1)C[C@@H](C)[C@H](OC)CN(C)C2=O | 0.1 | -0.1 | 0.0 | -2.9 | 22.1*
Cc1ccc(S(=O)(=O)N2CCN(C(=O)CNC(=O)c3ccc(Cl)cc3)CC2)cc1 | 43.5* | 0.4 | -1.9 | -1.6 | 0.3
C[C@H](CO)N1C[C@H](C)[C@H](CN(C)C(=O)CCCN(C)C)OCCCC[C@H](C)Oc2ccc(NC(=O)Cc3ccccc3)cc2C1=O | -0.1 | · | -2.7 | 1.1 | 98.2*
C=C[C@@H](COC(=O)c1ccc([N+](=O)[O-])cc1)N(Cc1ccc(OC)cc1)S(=O)(=O)c1ccc(Br)cc1 | -0.5 | · | 5.1 | -0.4 | 23.9*
CCCC(=O)Nc1ccc2c(c1)OC[C@H](C)N(C(=O)c1ccccn1)C[C@H](C)[C@@H](OC)CN(C)C2=O | 0.3 | -0.1 | 0.3 | -5.1 | -10.4
O=C(N[C@@H]1CC[C@H](CCNC(=O)C2CCC2)O[C@H]1CO)c1ccccn1 | -0.2 | -0.3 | 0.3 | -0.5 | -1.9
COc1ccc(C(=O)CCC(=O)NCCc2c[nH]c3ccccc23)cc1OC | 0.2 | 0.0 | -1.9 | -6.9 | 12.8
Cc1noc(C)c1NC(=O)Nc1ccc2c(c1)C(=O)N([C@@H](C)CO)C[C@H](C)[C@H](CN(C)C(=O)NC1CCCCC1)OCCCC[C@@H](C)O2 | -0.3 | 0.5 | -3.3 | -0.8 | 28.8*
CNC(=O)C[C@@H]1C(=O)N(CCc2ccccc2)CC1(C)C | 43.3* | -0.6 | -1.3 | -0.6 | -7.4
C[C@@H]1CN([C@H](C)CO)C(=O)c2cc(NC(=O)CCC(F)(F)F)ccc2O[C@@H](C)CCCCO[C@H]1CN(C)C(=O)Nc1cccc2ccccc12 | -0.5 | -0.4 | 3.9 | · | -14.3
C[C@@H]1CCCCO[C@@H](CN(C)C(=O)c2ccncc2)[C@@H](C)CN([C@H](C)CO)C(=O)c2cc(NC(=O)Cc3ccccc3)ccc2O1 | 0.5 | 0.4 | 1.3 | 8.1 | 23.9*!
C[C@@H]1CN([C@@H](C)CO)C(=O)c2cc(NC(=O)Cc3cn(C)c4ccccc34)ccc2O[C@H]1CN(C)C(=O)NC1CCCCC1 | 0.4 | · | 0.3 | 2.8 | 23.5*
CN(C)c1ccc2c(c1)[C@H]1C[C@@H](CC(=O)NCc3ccc4c(c3)OCO4)O[C@@H](CO)[C@H]1O2 | -0.7 | -0.4 | -0.1 | -0.8 | -1.6
